pIC50: −log10 of the molar value. The source made the active and inactive calls. The rule behind the calls is not given here.
What was measured:
[1] = Toxicity in Swiss albino mouse assessed as haemoglobin level at 300 mg/kg, po administered for 7 days (reference value: 15.66 +/- 0.80 g/dl); type: organism-based; settings: in vivo, 168 h, time 7 day
[2] = Toxicity in Swiss albino mouse assessed as WBC level at 1000 mg/kg, po administered for 7 days (reference value: 5.29 +/- 0.51 10^3/mm3); type: organism-based; settings: in vivo, 168 h, time 7 day
Method in brief: (§1)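 Single acute oral dose (5, 50, 300 or 1000 mg/kg) given to Swiss albino mice, n = 6, with 7-day observation. At the end, haematological and serum biochemical parameters were measured. Compared with untreated controls; mean ± SE, ANOVA, p < 0.05.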

[3] = Hepatotoxicity in Swiss albino mouse assessed as serum protein level at 1000 mg/kg, po administered for 7 days (reference value: 5.73 +/- 0.21 mg/ml); type: toxicity, organism-based; settings: in vivo, 168 h, time 7 day; method in brief: as §1
[4] = Toxicity in Swiss albino mouse assessed as haemoglobin level at 1000 mg/kg, po administered for 7 days (reference value: 15.66 +/- 0.80 g/dl); type: organism-based; settings: in vivo, 168 h, time 7 day
[5] = Hepatotoxicity in Swiss albino mouse assessed as SGOT level at 300 mg/kg, po administered for 7 days (reference value: 31.51 +/- 6.31 U/L); type: toxicity, organism-based; settings: in vivo, 168 h, time 7 day; method in brief: as §1
[6] = Toxicity in Swiss albino mouse assessed as change in body weight at 5 mg/kg, po administered for 7 days (reference value: 29.35 +/- 0.57 g); type: organism-based; settings: in vivo, 168 h, time 7 day
[7] = Hepatotoxicity in Swiss albino mouse assessed as albumin level at 5 mg/kg, po administered for 7 days (reference value: 4.12 +/- 0.17 g/dl); type: toxicity, organism-based; settings: in vivo, 168 h, time 7 day; method in brief: as §1
[8] = Toxicity in Swiss albino mouse assessed as change in absolute spleen weight at 5 to 1000 mg/kg, po administered for 7 days; type: organism-based; settings: in vivo, 168 h, dose 5-1000 mg/kg, time 7 day
[9] = Toxicity in Swiss albino mouse assessed as triglyceride level at 5 mg/kg, po administered for 7 days (reference value: 136.88 +/- 3.12 mg/dl); type: organism-based; settings: in vivo, 168 h, time 7 day
MDA-MB-231 = assay: Cytotoxicity against human MDA-MB-231 cells incubated for 72 hrs by Sulphorhodamine assay; type: functional, cell-based; settings: MDA-MB-231, 72 h
[10] = Renal toxicity in Swiss albino mouse assessed as creatinine level at 1000 mg/kg, po administered for 7 days (reference value: 0.76 +/- 0.06 mg/dl); type: organism-based; settings: in vivo, 168 h, time 7 day; method in brief: as §1
Tubulin (Homo sapiens) [11] = molecular target: T1, Tubulin (Homo sapiens) (UniProt P68371+Q9H4B7+P0DPH7+P68366+Q13509+Q71U36+P04350+Q3ZCM7+P07437+P68363+Q9BQE3+Q6PEY2+Q13885+Q9BVA1+Q9BUF5); assay: Induction of microtubule stabilization in human HeLa cells assessed as effect on cellular cytoskeletal network of tubulin at 5 to 10 uM incubated for 4 hrs by Alexa Fluor 488 staining based confocal microscopic analysis; type: cell-based; settings: dose 5-10 µM
Method in brief: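 HeLa cells treated for 4 h at 5 and 10 μM. Microtubules immunostained with Alexa Fluor 488-conjugated anti-β-tubulin and imaged by confocal microscopy with a 60× Plan Apochromat objective. References: paclitaxel 5 nM, podophyllotoxin 5 μM.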

[12] = Toxicity in Swiss albino mouse assessed as RBC level at 1000 mg/kg, po administered for 7 days (reference value: 7.13 +/- 0.40 million/mm3); type: organism-based, Erythrocyte; settings: in vivo, 168 h, time 7 day; method in brief: as §1
[13] = Toxicity in Swiss albino mouse assessed as haemoglobin level at 50 mg/kg, po administered for 7 days (reference value: 15.66 +/- 0.80 g/dl); type: organism-based; settings: in vivo, 168 h, time 7 day
[14] = Toxicity in Swiss albino mouse assessed as change in body weight at 1000 mg/kg, po administered for 7 days (reference value: 29.35 +/- 0.57 g); type: organism-based; settings: in vivo, 168 h, time 7 day
[15] = Antiinflammatory activity in mouse peritoneal macrophage assessed as inhibition of LPS-induced TNFalpha production at 1 ug/ml relative to control; type: functional; set-up: scale not given: the % may be the effect or the level left; settings: dose 1 µg/ml
Tubulin (Homo sapiens) [16] = molecular target: T1, Tubulin (Homo sapiens); assay: Induction of microtubule stabilization (unknown origin) at 0.2 to 5 uM; type: protein-complex assay; settings: dose 0.2-5 µM
[17] = Toxicity in Swiss albino mouse assessed as change in absolute brain weight at 5 to 1000 mg/kg, po administered for 7 days; type: organism-based; settings: in vivo, 168 h, dose 5-1000 mg/kg, time 7 day
Homo sapiens = organism: Homo sapiens; assay: Selectivity ratio, ratio of inhibition of HDAC in human HeLa nuclear extract assessed as residual activity to inhibition of human recombinant HDAC6 assessed as residual activity
Method in brief: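 Compounds at 20 μM tested by fluorometric assay on HeLa nuclear extract (class I/II HDACs) and on human recombinant HDAC6. Residual activity is expressed relative to untreated control. Selectivity is the ratio of PanHDAC to HDAC6 residual activity: ≥7 high, 2.5–6.9 moderate, <2.5 low.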

[18] = Hepatotoxicity in Swiss albino mouse assessed as alkaline phosphatase level at 1000 mg/kg, po administered for 7 days (reference value: 260.10 +/- 26.76 U/L); type: toxicity, organism-based; settings: in vivo, 168 h, time 7 day; method in brief: as §1
[19] = Toxicity in Swiss albino mouse assessed as change in relative spleen weight at 5 to 1000 mg/kg, po administered for 7 days; type: organism-based; settings: in vivo, 168 h, dose 5-1000 mg/kg, time 7 day
[20] = Toxicity in Swiss albino mouse assessed as change in absolute lungs weight at 5 to 1000 mg/kg, po administered for 7 days; type: organism-based; settings: in vivo, 168 h, dose 5-1000 mg/kg, time 7 day
[21] = Toxicity in Swiss albino mouse assessed as morbidity at 5 to 1000 mg/kg, po administered for 7 days; type: organism-based; settings: in vivo, 168 h, dose 5-1000 mg/kg, time 7 day
[22] = Toxicity in Swiss albino mouse assessed as RBC level at 300 mg/kg, po administered for 7 days (reference value: 7.13 +/- 0.40 million/mm3); type: organism-based, Erythrocyte; settings: in vivo, 168 h, time 7 day; method in brief: as §1
MCF7 = assay: Cytotoxicity against human MCF7 cells incubated for 72 hrs by Sulphorhodamine assay; type: functional, cell-based; settings: MCF7, 72 h
[23] = Hepatotoxicity in Swiss albino mouse assessed as alkaline phosphatase level at 300 mg/kg, po administered for 7 days (reference value: 260.10 +/- 26.76 U/L); type: toxicity, organism-based; settings: in vivo, 168 h, time 7 day; method in brief: as §1
[24] = Antiinflammatory activity in mouse peritoneal macrophage assessed as reduction in LPS-induced TNFalpha production at 10 ug/ml; type: functional; settings: dose 10 µg/ml
[25] = Toxicity in Swiss albino mouse assessed as mortality at 5 to 1000 mg/kg, po administered for 7 days; type: organism-based; settings: in vivo, 168 h, dose 5-1000 mg/kg, time 7 day
[26] = Toxicity in Swiss albino mouse assessed as triglyceride level at 300 mg/kg, po administered for 7 days (reference value: 136.88 +/- 3.12 mg/dl); type: organism-based; settings: in vivo, 168 h, time 7 day
[27] = Toxicity in Swiss albino mouse assessed as haemoglobin level at 5 mg/kg, po administered for 7 days (reference value: 15.66 +/- 0.80 g/dl); type: organism-based; settings: in vivo, 168 h, time 7 day
[28] = Toxicity in Swiss albino mouse assessed as change in absolute heart weight at 5 to 1000 mg/kg, po administered for 7 days; type: organism-based; settings: in vivo, 168 h, dose 5-1000 mg/kg, time 7 day
[29] = Toxicity in Swiss albino mouse assessed as change in relative lungs weight at 5 to 1000 mg/kg, po administered for 7 days; type: organism-based; settings: in vivo, 168 h, dose 5-1000 mg/kg, time 7 day
[30] = Hepatotoxicity in Swiss albino mouse assessed as alkaline phosphatase level at 5 mg/kg, po administered for 7 days (reference value: 260.10 +/- 26.76 U/L); type: toxicity, organism-based; settings: in vivo, 168 h, time 7 day; method in brief: as §1

COc1cc(C2/C(=C/c3ccc(/C=C/C(=O)NO)cc3)C(=O)c3cc(OC)c(OC)c(OC)c32)cc(OC)c1OC (stereo not drawn)
Activity [1]: 16.77 g/dL
Activity [2]: 4.73 10^3/mm3
Activity [3]: 5.87 mg/mL
Activity [4]: 16.73 g/dL
Activity [5]: 29.93 U/L
Activity [6]: 28.17 g
Activity [7]: 4.34 g/dL
Activity [8]: Non-Toxic
Activity [9]: 146.79 mg/dL
pIC50 (MDA-MB-231): 6.44
Activity [10]: 0.74 mg/dL
Activity (Tubulin (Homo sapiens) [11]): Active
Activity [12]: 8.53 million/mm3
Activity [13]: 15.54 g/dL
Activity [14]: 27.43 g
Activity [15]: 17.28%
Activity (Tubulin (Homo sapiens) [16]): Active
Activity [17]: Non-Toxic
Ratio (Homo sapiens): < 0.5
Activity [18]: 277.51 U/L
Activity [19]: Non-Toxic
Activity [20]: Non-Toxic
Activity [21]: Non-Toxic
Activity [22]: 8.48 million/mm3
pIC50 (MCF7): < 4.00
Activity [23]: 238.88 U/L
Activity [24]: 872.08 pg/mL
Activity [25]: Non-Toxic
Activity [26]: 127.18 mg/dL
Activity [27]: 17.63 g/dL
Activity [28]: Non-Toxic
Activity [29]: Non-Toxic
Activity [30]: 221.34 U/L

From ChEMBL document CHEMBL5257120 (Bioorg Med Chem, 2023)
